What was measured:
[1] = biological target: DNA topoisomerase 2-alpha (Homo sapiens) (UniProt P11388); test: Inhibition of human topoisomerase 2alpha-mediated relaxation of supercoiled pBR322 at 100 uM after 30 mins by electrophoresis analysis
KB = test: Cytotoxicity against human KB cells after 3 days by MTT assay; type: functional, cell-based; conditions: 72 h
Summary of the method: (§1)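 Cells were cultured per supplier instructions at 2–4 × 10⁴ cells/well in medium with 10% (v/v) FBS, overnight at 37 °C under 5% CO₂. Compounds were then added, and after 3 days MTT was added to 0.5 mg/mL final for 4 h. Medium was replaced for solubilization with glycine pH 10.5. Doxorubicin was the positive control, and IC₅₀ values were derived.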

MCF7 = test: Cytotoxicity against human MCF7 cells after 3 days by MTT assay; type: functional, cell-based; conditions: MCF7, 72 h; summary of the method: as §1
NCI-H187 = test: Cytotoxicity against human NCI-H187 cells after 3 days by MTT assay; type: functional, cell-based; conditions: NCI-H187, 72 h; summary of the method: as §1
SW-620 = test: Cytotoxicity against human SW620 cells after 3 days by MTT assay; type: functional, cell-based; conditions: SW-620, 72 h; summary of the method: as §1
[2] = Cytotoxicity against human KATO cells after 3 days by MTT assay; type: functional, cell-based; conditions: 72 h; summary of the method: as §1
[3] = Cytotoxicity against human ChaGo cells after 3 days by MTT assay; type: functional, cell-based; conditions: 72 h; summary of the method: as §1
BT-474 = test: Cytotoxicity against human BT474 cells after 3 days by MTT assay; type: functional, cell-based; conditions: BT-474, 72 h; summary of the method: as §1
HepG2 = test: Cytotoxicity against human HepG2 cells after 3 days by MTT assay; type: functional, cell-based; conditions: HepG2, 72 h; summary of the method: as §1
Nucleic Acid [4] = test: Binding affinity to calf thymus DNA assessed as increase in melting temperature (reference value: 56.4 degC); type: nucleic-acid assay; conditions: Bos taurus
Nucleic Acid [5] = test: Binding affinity to calf thymus DNA assessed as change in melting temperature; type: nucleic-acid assay; conditions: Bos taurus
[6] = biological target: DNA topoisomerase 2-alpha (Homo sapiens) (UniProt P11388); test: Inhibition of human topoisomerase 2alpha-mediated relaxation of supercoiled pBR322 at 20 uM after 30 mins by electrophoresis analysis

DNA topoisomerase 2-alpha (Homo sapiens), sequence (P11388 whole entry): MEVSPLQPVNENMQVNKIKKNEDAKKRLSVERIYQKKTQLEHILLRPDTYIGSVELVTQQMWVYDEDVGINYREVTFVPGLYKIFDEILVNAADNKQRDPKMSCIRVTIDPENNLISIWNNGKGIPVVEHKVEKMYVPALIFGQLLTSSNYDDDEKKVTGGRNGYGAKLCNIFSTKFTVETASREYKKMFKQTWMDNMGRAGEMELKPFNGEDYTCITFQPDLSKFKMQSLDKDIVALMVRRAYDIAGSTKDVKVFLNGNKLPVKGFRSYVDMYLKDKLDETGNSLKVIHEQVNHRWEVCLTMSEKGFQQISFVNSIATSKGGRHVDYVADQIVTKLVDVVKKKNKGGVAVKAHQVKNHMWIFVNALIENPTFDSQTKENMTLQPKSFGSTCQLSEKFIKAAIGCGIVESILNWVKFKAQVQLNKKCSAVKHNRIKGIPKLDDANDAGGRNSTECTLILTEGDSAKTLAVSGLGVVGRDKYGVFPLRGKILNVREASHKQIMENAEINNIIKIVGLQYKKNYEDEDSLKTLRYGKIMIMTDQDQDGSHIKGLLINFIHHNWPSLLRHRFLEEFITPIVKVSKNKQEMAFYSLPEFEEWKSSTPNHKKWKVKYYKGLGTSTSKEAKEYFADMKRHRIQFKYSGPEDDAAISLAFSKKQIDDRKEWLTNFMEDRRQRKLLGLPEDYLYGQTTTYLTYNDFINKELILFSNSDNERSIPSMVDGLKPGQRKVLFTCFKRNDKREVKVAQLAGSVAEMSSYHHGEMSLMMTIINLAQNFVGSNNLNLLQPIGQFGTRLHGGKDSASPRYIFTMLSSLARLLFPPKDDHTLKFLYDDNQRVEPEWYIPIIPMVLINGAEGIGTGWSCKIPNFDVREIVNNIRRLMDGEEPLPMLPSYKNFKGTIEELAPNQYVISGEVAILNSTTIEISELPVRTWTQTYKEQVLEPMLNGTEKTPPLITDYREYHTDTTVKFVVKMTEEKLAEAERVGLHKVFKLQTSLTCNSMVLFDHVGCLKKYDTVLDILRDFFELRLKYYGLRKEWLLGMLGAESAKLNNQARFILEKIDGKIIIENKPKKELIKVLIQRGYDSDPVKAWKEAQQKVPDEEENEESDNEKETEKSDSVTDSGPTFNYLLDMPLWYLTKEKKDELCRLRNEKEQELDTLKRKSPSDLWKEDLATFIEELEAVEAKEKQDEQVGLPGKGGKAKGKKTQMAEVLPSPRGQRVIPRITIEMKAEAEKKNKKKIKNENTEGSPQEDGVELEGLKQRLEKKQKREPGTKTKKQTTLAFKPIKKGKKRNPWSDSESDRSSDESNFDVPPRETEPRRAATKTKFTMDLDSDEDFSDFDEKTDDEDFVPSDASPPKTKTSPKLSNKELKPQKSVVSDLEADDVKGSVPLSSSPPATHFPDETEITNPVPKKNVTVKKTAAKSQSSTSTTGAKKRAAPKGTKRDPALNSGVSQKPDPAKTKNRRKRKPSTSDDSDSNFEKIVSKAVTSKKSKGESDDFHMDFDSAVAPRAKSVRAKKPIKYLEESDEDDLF

For `COc1cc(OCC(O)CO)c2c(c1)O[C@@H]1COc3cc(OC)c(OC)cc3[C@]1(O)C2=O` (mixture of isomers), the inhibition [1] was 38.8%, the IC50 (KB) was 13.4 µM and the IC50 (MCF7) was over 100 µM. The IC50 (NCI-H187) was 13.9 µM, the IC50 (SW-620) was 8.04 µM and the IC50 [2] was over 100 µM. The IC50 [3] was over 100 µM, the IC50 (BT-474) was over 100 µM and the IC50 (HepG2) was over 100 µM.
`COc1cc(OCC(O)CNCCN2CCOCC2)c2c(c1)O[C@@H]1COc3cc(OC)c(OC)cc3[C@]1(O)C2=O` (mixture of isomers) gave an inhibition [1] of 77.1%, an IC50 (KB) of 26.3 µM and an IC50 (MCF7) of 36.8 µM. For the same molecule, the IC50 (NCI-H187) was 4.7 µM, the IC50 (SW-620) was 0.54 µM and the IC50 [2] was 1.94 µM. It also gave an IC50 [3] of 40.2 µM, an IC50 (BT-474) of 0.45 µM and an IC50 (HepG2) of 0.56 µM. For the same molecule, the Tm (Nucleic Acid [4]) was 66.1 °C and the ΔTm (Nucleic Acid [5]) was 8.8 °C.
Work on `COc1cc(OCC(O)CNCc2ccccc2)c2c(c1)O[C@@H]1COc3cc(OC)c(OC)cc3[C@]1(O)C2=O` (mixture of isomers) yielded an inhibition [1] of 81.7%, an IC50 (KB) of 32.3 µM and an IC50 (MCF7) of 34.6 µM. The IC50 (NCI-H187) was 35.5 µM, the IC50 (SW-620) was 0.59 µM and the IC50 [2] was 0.67 µM. For the same molecule, the IC50 [3] was 31 µM, the IC50 (BT-474) was 0.62 µM and the IC50 (HepG2) was 0.72 µM. It also gave a Tm (Nucleic Acid [4]) of 68 °C and a ΔTm (Nucleic Acid [5]) of 10.7 °C.
For `COc1cccc2c1C(=O)c1c(O)c3c(c(O)c1C2=O)C[C@@](O)(C(=O)CO)C[C@@H]3O[C@H]1C[C@H](N)[C@H](O)[C@H](C)O1` [DOXORUBICIN], the inhibition [1] was 72.1%, the IC50 (KB) was 2.01 µM and the IC50 (NCI-H187) was 0.03 µM. It also gave an IC50 (SW-620) of 0.23 µM, an IC50 [2] of 0.33 µM and an IC50 [3] of 0.83 µM. The IC50 (BT-474) was 0.07 µM and the IC50 (HepG2) was 0.26 µM.
Molecule `COCC(O)COc1cc(OC)cc2c1C(=O)[C@@]1(O)c3cc(OC)c(OC)cc3OC[C@H]1O2` (mixture of isomers) has an inhibition [1] of 58.4%, an IC50 (KB) of 46.9 µM and an IC50 (MCF7) of over 100 µM. For the same molecule, the IC50 (NCI-H187) was 11.7 µM, the IC50 (SW-620) was over 100 µM and the IC50 [2] was over 100 µM. The IC50 [3] was over 100 µM, the IC50 (BT-474) was over 100 µM and the IC50 (HepG2) was over 100 µM.
`COc1cc(OCC(O)CNCC(O)c2ccccc2)c2c(c1)O[C@@H]1COc3cc(OC)c(OC)cc3[C@]1(O)C2=O` (mixture of isomers) showed an inhibition [1] of 60.4%, an IC50 (KB) of 46.4 µM and an IC50 (NCI-H187) of 22.1 µM. It also gave an IC50 (SW-620) of over 100 µM, an IC50 [2] of over 100 µM and an IC50 [3] of over 100 µM. For the same molecule, the IC50 (BT-474) was over 100 µM and the IC50 (HepG2) was over 100 µM.
`COc1cc(OCC(O)CCl)c2c(c1)O[C@@H]1COc3cc(OC)c(OC)cc3[C@]1(O)C2=O` (mixture of isomers) showed an inhibition [1] of 58.3%, an IC50 (KB) of 14.8 µM and an IC50 (MCF7) of 24.9 µM. It also gave an IC50 (NCI-H187) of 6.61 µM, an IC50 (SW-620) of 1.09 µM and an IC50 [2] of 1.09 µM. The IC50 [3] was over 100 µM, the IC50 (BT-474) was 1.57 µM and the IC50 (HepG2) was 0.81 µM.
Work on `COc1cc(O)c2c(c1)O[C@@H]1COc3cc(OC)c(OC)cc3[C@]1(O)C2=O` yielded an inhibition [1] of 72.1%, an IC50 (KB) of 13.3 µM and an IC50 (MCF7) of 23.7 µM. For the same molecule, the IC50 (NCI-H187) was 3.12 µM, the IC50 (SW-620) was over 100 µM and the IC50 [2] was over 100 µM. It also gave an IC50 [3] of over 100 µM, an IC50 (BT-474) of over 100 µM and an IC50 (HepG2) of over 100 µM. It also gave a Tm (Nucleic Acid [4]) of 57.3 °C.
Work on `COc1cc(OCC(O)CN(CCO)CCO)c2c(c1)O[C@@H]1COc3cc(OC)c(OC)cc3[C@]1(O)C2=O` (stereo not given in full) yielded an inhibition [1] of 49.1%, an IC50 (KB) of over 100 µM and an IC50 (MCF7) of over 100 µM. For the same molecule, the IC50 (NCI-H187) was over 100 µM, the IC50 (SW-620) was over 100 µM and the IC50 [2] was over 100 µM. For the same molecule, the IC50 [3] was over 100 µM, the IC50 (BT-474) was over 100 µM and the IC50 (HepG2) was over 100 µM.
Molecule `COc1cc(OCC(O)CN2CCC(=O)CC2)c2c(c1)O[C@@H]1COc3cc(OC)c(OC)cc3[C@]1(O)C2=O` (mixture of isomers) has an inhibition [1] of 54.2%, an IC50 (KB) of over 100 µM and an IC50 (MCF7) of 48.6 µM. The IC50 (NCI-H187) was over 100 µM, the IC50 (SW-620) was over 100 µM and the IC50 [2] was over 100 µM. For the same molecule, the IC50 [3] was over 100 µM, the IC50 (BT-474) was over 100 µM and the IC50 (HepG2) was over 100 µM.
Molecule `COc1cc(OCC(O)CNCCc2ccccc2)c2c(c1)O[C@@H]1COc3cc(OC)c(OC)cc3[C@]1(O)C2=O` (mixture of isomers) has an inhibition [1] of 66.7%, an IC50 (KB) of 23.5 µM and an IC50 (MCF7) of 3.05 µM. For the same molecule, the IC50 (NCI-H187) was 13.6 µM, the IC50 (SW-620) was over 100 µM and the IC50 [2] was over 100 µM. The IC50 [3] was over 100 µM, the IC50 (BT-474) was over 100 µM and the IC50 (HepG2) was over 100 µM.
`COc1cc(OCC(O)CN2CCOCC2)c2c(c1)O[C@@H]1COc3cc(OC)c(OC)cc3[C@]1(O)C2=O` (mixture of isomers) gave an inhibition [1] of 93.5%, an inhibition [6] of 47.1% and an IC50 (KB) of 26.5 µM. The IC50 (MCF7) was 31.7 µM, the IC50 (NCI-H187) was 2.93 µM and the IC50 (SW-620) was 0.73 µM. It also gave an IC50 [2] of over 100 µM, an IC50 [3] of 0.61 µM and an IC50 (BT-474) of 0.34 µM. It also gave an IC50 (HepG2) of 0.61 µM, a Tm (Nucleic Acid [4]) of 65.1 °C and a ΔTm (Nucleic Acid [5]) of 7.8 °C.
In the case of `COc1cc(OCC2CO2)c2c(c1)O[C@@H]1COc3cc(OC)c(OC)cc3[C@]1(O)C2=O` (mixture of isomers), the inhibition [1] is reported as 68.3%, the IC50 (KB) is reported as 32.9 µM and the IC50 (MCF7) is reported as 5.63 µM. The IC50 (NCI-H187) was 27.8 µM, the IC50 (SW-620) was 0.38 µM and the IC50 [2] was 0.63 µM. It also gave an IC50 [3] of 0.57 µM, an IC50 (BT-474) of 0.45 µM and an IC50 (HepG2) of 0.55 µM. The Tm (Nucleic Acid [4]) was 59.3 °C and the ΔTm (Nucleic Acid [5]) was 2 °C.
